dFosB act-1 = enhances mouse delta FosB homodimer DNA binding; P13346; purified delta FosB, TAMRA-CDK5 oligo fluorescence polarization; percent of positive-control signal above neutral wells; activation, % at 25 µM; 340,000 compounds, 0.99% hits;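 active = mean activation above about 17%, with every replicate also reaching it, limit read from the data, passing the limit was not always enough; inconclusive = only one of the two conditions met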
Target sequence (P13346 whole entry, looked up): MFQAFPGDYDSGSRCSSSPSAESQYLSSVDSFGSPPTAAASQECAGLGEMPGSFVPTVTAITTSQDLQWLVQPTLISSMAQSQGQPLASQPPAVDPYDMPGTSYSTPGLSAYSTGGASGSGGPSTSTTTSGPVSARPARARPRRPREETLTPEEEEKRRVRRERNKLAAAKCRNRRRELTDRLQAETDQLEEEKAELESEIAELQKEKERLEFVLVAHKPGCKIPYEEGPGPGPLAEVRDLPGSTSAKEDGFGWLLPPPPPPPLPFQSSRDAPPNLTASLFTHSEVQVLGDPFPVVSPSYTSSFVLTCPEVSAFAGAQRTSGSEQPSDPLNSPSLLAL
S100A4 MyoIIA = inhibitors of human S100A4 binding to myosin IIA peptide. P26447. S100A4/TAMRA-MyoIIA peptide fluorescence polarization. inhibition, % at 10.7 µM. 360,000 compounds, 0.14% hits;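 active = mean inhibition of at least 70% across replicates, with every replicate also reaching that level; inconclusive = mean inhibition reaches 70% but some replicates fall short; inactive = mean inhibition below 70%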
Target sequence (P26447 whole entry, looked up): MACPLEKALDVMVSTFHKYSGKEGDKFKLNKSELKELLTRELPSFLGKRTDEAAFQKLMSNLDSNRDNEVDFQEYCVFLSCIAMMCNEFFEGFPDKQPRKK
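Material: S100A4 monomer protein / Buffer or medium: 50 mM HEPES pH 7.2, 10 mM CaCl2, 100 mM KCl / Times: 5 min incubation before reading / Benchmarks: neutral control DMSO, positive control TFP / Reagent: labelled myosin peptide probe, 5 nM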
FGF22 binding = FGF22 (human) thermal shift binding; 340,000 compounds, 1.5% hits; recombinant FGF22 thermal shift, SYPRO orange fluorescence; percent of sucrose octasulfate shift, DMSO zero; Q9HCT0; activity (Tm shift, normalised), % at 9.99 µM;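 active = mean Tm shift, scaled 0 neutral to 100 positive control, at about 1.3% or above, every replicate too, limit read from the data; inconclusive = no clear call, values can overlap the other calls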
Target sequence (Q9HCT0 whole entry, looked up): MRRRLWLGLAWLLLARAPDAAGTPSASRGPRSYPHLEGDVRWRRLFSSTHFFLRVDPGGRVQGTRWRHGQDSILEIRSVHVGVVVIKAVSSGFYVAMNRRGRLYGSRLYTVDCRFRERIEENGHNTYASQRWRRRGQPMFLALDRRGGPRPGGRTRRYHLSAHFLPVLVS
CFTR F508del cor = correctors of CFTR F508del function in bronchial epithelial cells; CFBE cells, YFP halide quenching; stimulated with forskolin plus potentiator P3; % fluorescence drop versus neutral controls; activity (quench increase), % at 7.58 µM; 350,000 compounds, 0.36% hits;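 active = mean added fluorescence quench of at least 8% versus neutral control, with both replicates also reaching 8%; inconclusive = only one of the mean or replicate conditions met; inactive = mean below 8% and not both replicates reaching 8%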;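 note: cells transiently co-express mutant CFTR-F508del with the halide-sensitive YFP; corrector assay measuring rescue of mutant channel to the surface after 24 h compound exposure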
dFosB act-2 = enhances mouse delta FosB homodimer binding to DNA; shares compounds with dFosB act-1; purified delta FosB, TAMRA-CDK5 oligo fluorescence polarization; normalised: neutral wells 0, positive control 100; activation, % at 24.9 µM; 2,400 tested, under 10 active; AID 588690;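 active = highest replicate activation at or above 34% and every replicate reaching that threshold; inconclusive = meets only one of the two criteria; inactive = meets neither criterion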;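 note: higher polarization means more probe DNA bound by delta FosB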
Each line names hits and unclear results; the compound was inactive in the other large screens (follow-up assays come after a bar, where shown). Rows were chosen to be rich in hits. Some 2.2% of all compounds tested hit in one or more screens of this group.

CCN(C(=O)COC(=O)c1ccc2ccccc2c1)c1c(N)n(Cc2ccccc2)c(=O)[nH]c1=O	dFosB act-1 38 | dFosB act-2 inactive
C#CCOCCOCCOCCNc1nc(N2CCN(C(=O)C([C@@H](C)O)n3cc([C@@H](N)CCCCN)nn3)CC2)nc(N2CCN(C(=O)[C@H](CO)n3cc([C@@H](N)C(C)C)nn3)CC2)n1 (some centres not stated)	dFosB act-1 31 | dFosB act-2 inactive
CC1(C)CC(=O)C2=C(C1)N(c1ccc(F)cc1)C(=O)CC2c1ccccc1 (configuration not stated)	none (no result: S100A4 MyoIIA, FGF22 binding, CFTR F508del cor)
Nc1nonc1-n1nnc(C(=O)N/N=C/c2cccc(F)c2)c1-c1ccc2c(c1)OCO2	dFosB act-1 37 | dFosB act-2 inactive
CC(=O)Nc1ccc2c(c1)C(=O)N(c1cccc(C)c1)C2=O	dFosB act-1 20 | dFosB act-2 inactive
c1ccc(CC2CCN(C3=Nc4cccc5cccc3c45)CC2)cc1	dFosB act-1 23 (no result: S100A4 MyoIIA, FGF22 binding, CFTR F508del cor) | dFosB act-2 inactive
C[C@@H]1CN([C@@H](C)CO)C(=O)Cc2cc(NC(=O)CCCN(C)C)ccc2O[C@H]1CN(C)Cc1ccc(C(F)(F)F)cc1	none (no result: dFosB act-1)
COc1ccc(N(CC(=O)Nc2ccc(F)c(Cl)c2)S(=O)(=O)c2c(C)noc2C)cc1	dFosB act-1 28 (no result: S100A4 MyoIIA, FGF22 binding, CFTR F508del cor) | dFosB act-2 inactive
CCOC(=O)c1sc2nc(C)[nH]c(=S)c2c1C	dFosB act-1 21 | dFosB act-2 inactive
COc1ccc(S(=O)(=O)N[C@@H]2CC[C@H](CC(=O)N3CCN(c4ccccc4)CC3)O[C@H]2CO)cc1	none (no result: dFosB act-1)
Cc1noc(C)c1NC(=O)N[C@@H]1C=C[C@@H](CC(=O)NCc2ccc(Cl)c(Cl)c2)O[C@@H]1CO	none (no result: dFosB act-1)
O=C(COc1ccccc1)Nc1nc2cc3c(cc2s1)OCO3	dFosB act-1 28 | dFosB act-2 inactive
O=c1cc(/N=C/c2coc3c(ccc4ccccc43)c2=O)[nH]c(=S)[nH]1	dFosB act-1 43 | dFosB act-2 inactive
COc1ccccc1S(=O)(=O)N1CC[C@@H]2[C@@H](CO)Nc3ccc(Br)cc3[C@@H]21	none (no result: dFosB act-1, S100A4 MyoIIA, FGF22 binding)
N#C[C@H]1[C@@H](c2ccc(-c3cccc(F)c3)cc2)[C@H](CO)N1C(=O)NC1CCCC1	none (no result: dFosB act-1)
O=C(COC(=O)CCc1ccccc1)NC1CCS(=O)(=O)C1 (configuration not stated)	none
CC(=O)Nc1ccc2nc(NC(=O)COc3cccc(C)c3)sc2c1	dFosB act-1 47 | dFosB act-2 inactive
C[C@H](NC(=O)C[C@@H]1CC[C@@H](NC(=O)c2cccnc2)[C@H](CO)O1)c1ccccc1	none (no result: dFosB act-1)
Cc1ccc(C(=O)CSc2nc(C(C)C)nc3ccccc23)cc1	none
C#CCOCCOCCOCCNc1nc(N2CCN(C(=O)[C@H]([C@@H](C)CC)n3cc([C@@H](N)Cc4ccc(O)cc4)nn3)CC2)nc(N2CCN(C(=O)[C@H](CCCCN)n3cc([C@@H](N)C(C)CC)nn3)CC2)n1 (some centres not stated)	dFosB act-1 23 (no result: S100A4 MyoIIA, FGF22 binding, CFTR F508del cor) | dFosB act-2 inactive
COc1ccc(NC(=O)N[C@@H]2CC[C@@H](CCNC(=O)c3cc(Cl)cc(Cl)c3)O[C@H]2CO)cc1	none (no result: dFosB act-1)
CN1C(=O)c2cc(NC(=O)Nc3ccc(F)cc3)ccc2OC[C@@H]2O[C@H](CC(=O)NC3CCC3)CC[C@@H]21	none (no result: dFosB act-1)
O=C(Nc1cccnc1Cl)c1cc(-c2ccc(F)cc2)on1	dFosB act-1 84 | dFosB act-2 inactive
CCC(=O)Nc1nnc(SCC(=O)NCc2ccc3c(c2)OCO3)s1	dFosB act-1 23 | dFosB act-2 inactive
CCCNC(=O)[C@@H]1[C@@H](CO)[C@@H]2Cn3c(ccc(-c4ccc(F)cc4)c3=O)[C@@H]2N1CC1CC1	none (no result: dFosB act-1)
CC(C)C(=O)Nc1ccc2c(c1)C(=O)N(C)[C@@H]1CC[C@H](CC(=O)N[C@H](C)c3ccccc3)O[C@@H]1CO2	none (no result: dFosB act-1, S100A4 MyoIIA)
CC(=O)c1c(C)[nH]c(C(=O)CSc2nnc(CN3CCCCCC3=O)n2-c2ccccn2)c1C	none (no result: S100A4 MyoIIA, FGF22 binding, CFTR F508del cor)
Cc1ccc(SC(c2ccc(C)cc2)C(Cn2cncn2)C(=O)c2ccccc2)cc1 (configuration not stated)	none (no result: S100A4 MyoIIA, FGF22 binding, CFTR F508del cor)
COc1ccc(/C=N/NC(=O)c2ccccc2NC(=O)c2ccco2)c(OC)c1	dFosB act-1 84 | dFosB act-2 inactive
CCN1CCN(c2ccc(S(=O)(=O)N3CCOCC3)cc2NC(=O)c2cc(Cl)nc3ccccc23)CC1	none
CC(C)c1cn(CC[C@H]2CC[C@@H](NS(=O)(=O)c3ccc(F)cc3)[C@H](CO)O2)nn1	none (no result: dFosB act-1)
COc1ccc(/C=N/NC(=O)c2cc(-c3ccccc3)nc3ccccc23)c(OC)c1	dFosB act-1 23 | dFosB act-2 inactive
COc1cc(C(=O)N2CCC(NC(=O)C(Cc3ccc(C)cc3)NC(C)=O)CC2)cc(OC)c1OC (configuration not stated)	none
COc1ccc2c3c([nH]c2c1)[C@H](CO)N(C(=O)C1CCOCC1)CC31CCN(S(C)(=O)=O)CC1	none (no result: dFosB act-1)
COc1ccc(C(=O)CC(=O)c2ccccc2O)cc1	none
O=C(CCc1nc2ccccc2c(=O)[nH]1)NCCN1C(=O)S/C(=C\c2ccc(OC(F)F)cc2)C1=O	dFosB act-1 47 | dFosB act-2 inactive
CS(=O)(=O)Nc1ccc2c(c1)[C@H]1C[C@H](CC(=O)NCC3CC3)O[C@@H](CO)[C@H]1O2	none (no result: dFosB act-1)
CC(=O)Nc1ccc(NC(=O)c2cc(-c3ccc(C)c(C)c3O)n[nH]2)cc1	dFosB act-1 68 | dFosB act-2 inactive
CC[C@@H](C)[C@@H]1CN([C@@H](C)CN2CCC[C@H]2CN2C(N)=NC[C@@H]2Cc2ccccc2)C(=N)N1CCc1ccc(Cl)c(Cl)c1	dFosB act-1 23 (no result: S100A4 MyoIIA, FGF22 binding, CFTR F508del cor) | dFosB act-2 inactive
Cc1nn(Cc2ccc(F)cc2)c2sc(C(=O)Nc3nccs3)cc12	dFosB act-1 49, FGF22 binding 44 | dFosB act-2 inactive
O=C(Nc1cccnc1)c1cc(-c2cccc(Cl)c2)on1	dFosB act-1 57 | dFosB act-2 inactive
Cc1ccc2nc3c(c(N)c2c1)CCN3C	dFosB act-1 18 | dFosB act-2 inactive
